Measurements taken from paper PMC10633821 (RSC Advances, 2023).

Experiments:
Format in all cases: cell-based
MCF-7 cells [1] = assay: MTT assay, anti-proliferative activity on MCF-7 cells; conditions: Homo sapiens, MCF7, 48 h, read-out: IC50, growth/viability of MCF-7 cells
[2] = MTT assay, cytotoxicity on normal breast cells MCF-10A; conditions: human, MCF-10A cells (normal breast cells)
MCF-7 cells [3] = assay: Cell cycle analysis by flow cytometry; conditions: MCF-7, 3b at IC50 (1.85 μM), 48 h
Outline: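 MCF-7 cells were seeded, held 12 h at 37 °C, then treated for 48 h. Cells were collected and fixed in 75% ethanol at 20 °C for 18 h. They were rinsed in PBS, centrifuged, and exposed to RNase plus propidium iodide. DNA content was read by FACS Calibur flow cytometry to give cell-cycle phase distribution.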

MCF-7 cells [4] = assay: Annexin V-FITC/PI assay of apoptosis and necrosis; conditions: MCF-7, 3b at IC50 (1.85 μM), 48 h
Outline: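 MCF-7 cells were treated for 48 h, then harvested and washed twice in PBS by centrifugation (180 g, 10 min, 4 °C). Cells were resuspended in binding buffer with Annexin V-FITC for 10 min at ambient temperature, then diluted with more binding buffer. PI was added immediately before FACS Calibur flow cytometry to separate apoptotic from necrotic cells.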

[5] = biological target: human DNA topoisomerase II-β (TOPII-β) (Homo sapiens, UniProt Q02880); assay: Topoisomerase II activity in MCF-7 cells; conditions: ELISA kit
human DNA topoisomerase II-β (TOPII-β), sequence (Q02880 whole entry): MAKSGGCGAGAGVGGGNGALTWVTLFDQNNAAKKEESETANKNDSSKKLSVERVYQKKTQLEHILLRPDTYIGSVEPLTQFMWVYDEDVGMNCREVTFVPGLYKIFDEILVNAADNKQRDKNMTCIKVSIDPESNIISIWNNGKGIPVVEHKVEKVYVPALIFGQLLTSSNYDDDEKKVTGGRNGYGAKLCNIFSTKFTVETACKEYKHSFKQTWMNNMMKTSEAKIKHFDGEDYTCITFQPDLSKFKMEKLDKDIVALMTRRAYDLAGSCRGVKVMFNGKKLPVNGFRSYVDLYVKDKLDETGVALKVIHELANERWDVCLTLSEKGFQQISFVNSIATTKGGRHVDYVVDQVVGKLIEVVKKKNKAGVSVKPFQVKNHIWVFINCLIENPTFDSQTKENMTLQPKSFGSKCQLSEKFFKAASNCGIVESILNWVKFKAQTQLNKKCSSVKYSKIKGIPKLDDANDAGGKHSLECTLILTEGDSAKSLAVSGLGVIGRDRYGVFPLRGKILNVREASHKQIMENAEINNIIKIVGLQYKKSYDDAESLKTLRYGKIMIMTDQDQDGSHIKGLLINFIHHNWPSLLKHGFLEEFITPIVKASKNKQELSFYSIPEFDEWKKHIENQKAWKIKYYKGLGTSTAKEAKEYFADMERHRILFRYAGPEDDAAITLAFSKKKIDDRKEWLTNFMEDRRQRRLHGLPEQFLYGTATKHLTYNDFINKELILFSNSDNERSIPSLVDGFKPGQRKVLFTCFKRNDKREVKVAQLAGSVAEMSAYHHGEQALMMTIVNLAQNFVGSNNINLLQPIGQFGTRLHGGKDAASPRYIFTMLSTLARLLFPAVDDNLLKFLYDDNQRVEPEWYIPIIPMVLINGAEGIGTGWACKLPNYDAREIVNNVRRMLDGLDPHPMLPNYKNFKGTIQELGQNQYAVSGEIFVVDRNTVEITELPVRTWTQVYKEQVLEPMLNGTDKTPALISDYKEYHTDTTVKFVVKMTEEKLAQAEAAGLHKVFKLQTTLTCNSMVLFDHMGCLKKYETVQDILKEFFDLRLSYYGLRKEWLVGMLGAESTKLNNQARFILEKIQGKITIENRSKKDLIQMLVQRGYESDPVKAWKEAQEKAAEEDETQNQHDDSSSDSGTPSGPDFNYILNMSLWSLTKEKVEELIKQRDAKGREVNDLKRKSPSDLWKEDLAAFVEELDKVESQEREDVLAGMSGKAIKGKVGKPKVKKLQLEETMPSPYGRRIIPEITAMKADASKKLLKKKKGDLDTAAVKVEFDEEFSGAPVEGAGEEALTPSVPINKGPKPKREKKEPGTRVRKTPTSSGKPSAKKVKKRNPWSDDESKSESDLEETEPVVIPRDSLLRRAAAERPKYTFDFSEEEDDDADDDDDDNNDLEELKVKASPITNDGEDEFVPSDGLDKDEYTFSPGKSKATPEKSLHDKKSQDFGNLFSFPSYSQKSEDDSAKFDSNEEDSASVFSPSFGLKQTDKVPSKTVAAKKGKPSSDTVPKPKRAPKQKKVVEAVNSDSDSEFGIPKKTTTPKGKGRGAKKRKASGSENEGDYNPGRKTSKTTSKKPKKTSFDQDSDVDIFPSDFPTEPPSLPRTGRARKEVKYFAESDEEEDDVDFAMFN
Outline: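 Sandwich ELISA for human TOPII-β, run per the kit protocol. Standards and samples were incubated 2 h at 37 °C, then biotin-antibody 1 h at 37 °C, three washes, HRP-avidin 1 h at 37 °C and five washes. TMB substrate was added for 15–30 min at 37 °C in the dark, then stop solution. OD450 was read within 5 min, in triplicate.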

`Oc1c(N=Nc2ccccc2)cc(Br)cc1C1=CNc2ccccc2N1` [compound 7, 2-(5-bromo-3-phenylazo-2-hydroxyphenyl)-1,4-dihydro quinoxaline] gave an IC50 (MCF-7 cells [1]) of 8.6 µM.

With `COc1cccc2cc(-c3cnc4ccccc4n3)c(=O)oc12` [compound 4b, 2-(8-Methoxycoumarin-3-yl)-quinoxaline] the IC50 (MCF-7 cells [1]) was 4.08 µM.

With `COc1ccc(Br)c2cc(-c3cnc4ccccc4n3)c(=O)oc12` [compound 5, 2-(5-bromo-8-methoxy-coumarin-3-yl)-quinoxaline] the IC50 (MCF-7 cells [1]) was 55 µM.

In the case of `COc1cccc2cc(C3=Nc4ccccc4NC3)c(=O)oc12` [compound 3b, 2-(8-Methoxy-coumarin-3yl)-3,4-dihydroquinoxaline], the IC50 (MCF-7 cells [1]) is reported as 1.85 ± 0.11 µM, the IC50 at 48 h [2] is reported as 33.7 ± 2.04 µM and the “percentage of cells in the pre-G1 phase” value (MCF-7 cells [3]; untreated control 2.02%) is reported as 42.39%. For the same molecule, the “percentage of cells in the G2/M phase (%DIP G2/M)” value (MCF-7 cells [3]; untreated control 11.65%) was 6.52%, the “proportion of cells in the S phase (%DIP S)” value (MCF-7 cells [3]; untreated control 32.89%) was 47.12% and the “percentage of cells in the G0/G1 phase (%DIP G1)” value (MCF-7 cells [3]; untreated control 55.46%) was 46.36%. For the same molecule, the “increase in early apoptosis vs untreated control” value (MCF-7 cells [4]) was 51.7 fold, the “increase in programmed cell death vs untreated cells” value (MCF-7 cells [4]) was 21 fold and the “proportion of cells in late-stage apoptosis” value (MCF-7 cells [4]; control 0.29%) was 12.42%. For the same molecule, the “proportion of cells in early apoptosis” value (MCF-7 cells [4]; control 0.51%) was 26.39%, the “proportion of cells suffering necrosis” value (MCF-7 cells [4]; untreated 1.2%) was 3.58% and the “total programmed cell death” value (MCF-7 cells [4]; untreated cells 2.02%) was 42.39%. For the same molecule, the “reduction of topo II enzyme in comparison to untreated control cells” value [5] was 6.5 fold.
